Laboratory results from ChEMBL document CHEMBL3124845, “Synthesis, neuronal activity and mechanisms of action of halogenated enaminones” (Eur J Med Chem, 2014).
The source made the active and inactive calls. The calls are words filed in the database; no cut-off is given here.

tested on: not listed separately; assay: Anticonvulsant activity in Sprague-Dawley rat hippocampus CA1 pyramidal neurons assessed as suppression of action potential firing frequency at 10 uM by voltage-clamp electrophysiology relative to control; format: functional, Pyramidal neuron; settings: in the assay text read “current-clamp” for “voltage-clamp”

Structure (SMILES)	Activity [%]
CCOC(=O)C1C(=O)C=C(Nc2ccc(Br)cc2Br)CC1C (stereo not drawn)	76.3
COC(=O)C1C(=O)C=C(Nc2ccc(Br)cc2Br)CC1c1ccccc1 (stereo not drawn)	39.2

tested on: Hippocampus; assay: Anticonvulsant activity in Sprague-Dawley rat hippocampus assessed as inhibition of population spike amplitude at >= 100 uM preincubated for 6 mins followed by compound washout measured after 10 mins by […]; format: functional, tissue-based; settings: not given
Procedure, shortened: (§1)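 Extracellular recording of population spikes in coronal hippocampal slices from male Sprague-Dawley rats (100–150 g), aCSF 29–31 C. Spike amplitude measured from the positive peak to the negative tip; readings taken in control, 6 min into compound and 10 min after washout. Concentration-response run up to […]; mean and standard error.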

Structure (SMILES)	inhibition
CCOC(=O)C1C(=O)C=C(Nc2ccc(Br)cc2Br)CC1C (stereo not drawn)	inactive
COC(=O)C1C(=O)C=C(Nc2ccc(I)cc2I)CC1c1ccccc1 (stereo not drawn)	inactive
CCOC(=O)C1C(=O)C=C(Nc2ccc(Cl)cc2Cl)CC1C (stereo not drawn)	inactive
CC1CC(=O)C=C(Nc2ccc(Br)cc2Br)C1 (stereo not drawn)	inactive
CCOC(=O)C1C(=O)C=C(Nc2ccc(I)cc2I)CC1c1ccccc1 (stereo not drawn)	inactive
O=C1C=C(Nc2ccc(Br)cc2Br)CCC1	inactive
COC(=O)C1C(=O)C=C(Nc2ccc(Br)cc2Br)CC1C (stereo not drawn)	inactive
CCOC(=O)C1CCC(Nc2ccc(Br)cc2Br)=CC1=O (stereo not drawn)	inactive
CC1(C)CCC(Nc2ccc(Br)cc2Br)=CC1=O	inactive
COC(=O)C1C(=O)C=C(Nc2ccc(Br)cc2Br)CC1c1ccccc1 (stereo not drawn)	inactive

tested on: Hippocampus; assay: Anticonvulsant activity in Sprague-Dawley rat hippocampus assessed as inhibition of population spike amplitude at 10 uM preincubated for 6 mins followed by compound washout measured after 10 mins by […]; format: functional; settings: not given; procedure, shortened: as §1

Structure (SMILES)	inhibition at 10 µM [%]
CCOC(=O)C1C(=O)C=C(Nc2ccc(Br)cc2Br)CC1C (stereo not drawn)	-34.7
COC(=O)C1C(=O)C=C(Nc2ccc(I)cc2I)CC1c1ccccc1 (stereo not drawn)	8.5
CCOC(=O)C1C(=O)C=C(Nc2ccc(Cl)cc2Cl)CC1C (stereo not drawn)	-24.6
CC1CC(=O)C=C(Nc2ccc(Br)cc2Br)C1 (stereo not drawn)	8
CCOC(=O)C1C(=O)C=C(Nc2ccc(I)cc2I)CC1c1ccccc1 (stereo not drawn)	4
O=C1C=C(Nc2ccc(Br)cc2Br)CCC1	-23.7
COC(=O)C1C(=O)C=C(Nc2ccc(Br)cc2Br)CC1C (stereo not drawn)	-25
CCOC(=O)C1CCC(Nc2ccc(Br)cc2Br)=CC1=O (stereo not drawn)	35
CC1(C)CCC(Nc2ccc(Br)cc2Br)=CC1=O	-18.2
COC(=O)C1C(=O)C=C(Nc2ccc(Br)cc2Br)CC1c1ccccc1 (stereo not drawn)	-72.2

tested on: Pyramidal neuron; assay: Anticonvulsant activity in Sprague-Dawley rat hippocampus CA1 pyramidal neurons assessed as suppression of EPSC amplitude at 10 uM at -60mV holding potential measured 15 to 20 mins post compound washout by voltage-clamp electrophysiology; format: functional, cell-based; settings: not given
Procedure, shortened: (§2)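 Coronal hippocampal slices ([…]) from halothane-anaesthetised male Sprague-Dawley rats (100–150 g), submerged in carbogenated aCSF at 29–31 C, 2–3 mL/min. Blind whole-cell patch of CA1 pyramidal cells with K-gluconate pipette solution (pH 7.3); voltage clamp near rest (60 mV). EPSCs evoked by afferent stimulation; two responses 30 s apart averaged; compound at […].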

Structure (SMILES)	Activity
CCOC(=O)C1C(=O)C=C(Nc2ccc(Br)cc2Br)CC1C (stereo not drawn)	Active
COC(=O)C1C(=O)C=C(Nc2ccc(Br)cc2Br)CC1c1ccccc1 (stereo not drawn)	Active

tested on: not listed separately; assay: Anticonvulsant activity in Sprague-Dawley rat hippocampus CA1 pyramidal neurons assessed as suppression of EPSC amplitude at 10 uM by voltage-clamp electrophysiology in presence of GABA-B receptor antagonist CGP55845; format: functional, Pyramidal neuron; settings: not given

Structure (SMILES)	Activity [%]
CCOC(=O)C1C(=O)C=C(Nc2ccc(Br)cc2Br)CC1C (stereo not drawn)	16.6
COC(=O)C1C(=O)C=C(Nc2ccc(Br)cc2Br)CC1c1ccccc1 (stereo not drawn)	16.6

tested on: not listed separately; assay: Anticonvulsant activity in Sprague-Dawley rat hippocampus CA1 pyramidal neurons assessed as suppression of EPSC amplitude at 10 uM at -60mV holding potential by voltage-clamp electrophysiology relative to control; format: functional, Pyramidal neuron; settings: not given; procedure, shortened: as §2

Structure (SMILES)	Activity [%]
CCOC(=O)C1C(=O)C=C(Nc2ccc(Br)cc2Br)CC1C (stereo not drawn)	47.5
COC(=O)C1C(=O)C=C(Nc2ccc(Br)cc2Br)CC1c1ccccc1 (stereo not drawn)	31.2

tested on: not listed separately; assay: Anticonvulsant activity in Sprague-Dawley rat hippocampus CA1 pyramidal neurons assessed as suppression of EPSC amplitude at 10 uM by voltage-clamp electrophysiology in presence of GABA transaminase inhibitor vigabatrin; format: functional, Pyramidal neuron; settings: not given

Structure (SMILES)	Activity [%]
CCOC(=O)C1C(=O)C=C(Nc2ccc(Br)cc2Br)CC1C (stereo not drawn)	3.9
COC(=O)C1C(=O)C=C(Nc2ccc(Br)cc2Br)CC1c1ccccc1 (stereo not drawn)	40

tested on: Mus musculus; assay: Anticonvulsant activity in CF1 mouse at <100 mg/kg, ip after 30 mins; format: functional, organism-based; settings: not given
Procedure, shortened: (§3)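 Male CF1 mice; compound dissolved or suspended in 30% polyethylene glycol 400, given intraperitoneally at 30, 100 and 300 mg/kg. Protection scored in maximal electroshock and subcutaneous pentylenetetrazole seizure tests, with rotorod for neurotoxicity, read at 30 min and 4 h after dosing.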

Structure (SMILES)	Activity
CCOC(=O)C1C(=O)C=C(Nc2ccc(Br)cc2Br)CC1C (stereo not drawn)	Active
COC(=O)C1C(=O)C=C(Nc2ccc(Br)cc2Br)CC1c1ccccc1 (stereo not drawn)	Active

tested on: Mus musculus; assay: Anticonvulsant activity in CF1 mouse at 100 to 300 mg/kg, ip after 30 mins; format: functional, organism-based; settings: not given; procedure, shortened: as §3

Structure (SMILES)	Activity
COC(=O)C1C(=O)C=C(Nc2ccc(Br)cc2Br)CC1C (stereo not drawn)	Active

tested on: Hippocampus; assay: Anticonvulsant activity in Sprague-Dawley rat hippocampus assessed as inhibition of population spike amplitude preincubated for 6 mins followed by compound washout measured after 10 mins by […]; format: functional, tissue-based; settings: not given; procedure, shortened: as §1

Structure (SMILES)	EC50 [nM]	inhibition
CCOC(=O)C1C(=O)C=C(Nc2ccc(Br)cc2Br)CC1C (stereo not drawn)	1900	Dose-dependent effect
CCOC(=O)C1C(=O)C=C(Nc2ccc(Cl)cc2Cl)CC1C (stereo not drawn)	10000	
COC(=O)C1C(=O)C=C(Nc2ccc(Br)cc2Br)CC1c1ccccc1 (stereo not drawn)	2100	Dose-dependent effect
